Measured values from ChEMBL document CHEMBL4184298, “Development of Potent Inhibitors of Receptor Tyrosine Kinases by Ligand-Based Drug Design and Target-Biased Phenotypic Screening” (J Med Chem, 2018).
Active and inactive are the calls of the source. The calls are words filed in the database; no cut-off is given here.

Tests used:
[1] = target: T1, Tyrosine-protein kinase receptor UFO (Homo sapiens, UniProt P30530); assay: Inhibition of wild-type human partial length AXL (R497 to Y821 residues) expressed in bacterial expression system using poly [Glu, Try] 4:1 as substrate in presence of [gamma-33P]ATP
T1 sequence (P30530 whole entry): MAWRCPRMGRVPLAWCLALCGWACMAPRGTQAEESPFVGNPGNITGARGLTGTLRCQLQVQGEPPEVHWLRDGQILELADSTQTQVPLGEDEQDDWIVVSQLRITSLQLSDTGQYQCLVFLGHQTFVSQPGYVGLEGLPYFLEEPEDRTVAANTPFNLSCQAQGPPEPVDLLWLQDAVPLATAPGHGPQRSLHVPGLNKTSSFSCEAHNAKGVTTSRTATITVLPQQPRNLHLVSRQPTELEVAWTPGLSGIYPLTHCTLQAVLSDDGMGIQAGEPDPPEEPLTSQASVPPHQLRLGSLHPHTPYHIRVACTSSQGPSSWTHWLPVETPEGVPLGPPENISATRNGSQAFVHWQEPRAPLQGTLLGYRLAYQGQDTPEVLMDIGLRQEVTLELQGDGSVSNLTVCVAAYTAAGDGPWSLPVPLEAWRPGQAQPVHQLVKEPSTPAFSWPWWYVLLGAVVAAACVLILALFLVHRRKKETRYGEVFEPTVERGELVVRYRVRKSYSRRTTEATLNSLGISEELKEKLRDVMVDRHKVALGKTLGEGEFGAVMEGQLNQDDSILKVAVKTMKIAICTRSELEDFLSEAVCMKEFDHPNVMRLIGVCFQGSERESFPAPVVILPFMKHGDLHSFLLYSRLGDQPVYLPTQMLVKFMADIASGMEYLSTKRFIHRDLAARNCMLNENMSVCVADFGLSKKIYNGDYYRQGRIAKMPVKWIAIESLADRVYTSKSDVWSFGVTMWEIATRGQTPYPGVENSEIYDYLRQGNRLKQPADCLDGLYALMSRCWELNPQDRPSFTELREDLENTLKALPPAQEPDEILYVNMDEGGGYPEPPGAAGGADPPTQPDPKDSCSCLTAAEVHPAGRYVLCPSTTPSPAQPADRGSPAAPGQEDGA

[2] = target: Hepatocyte growth factor receptor (Homo sapiens, UniProt P08581); assay: Inhibition of wild-type human partial length MET (D1010 to S1367 residues) expressed in bacterial expression system using poly [Glu, Try] 4:1 as substrate in presence of [gamma-33P]ATP
Chain of Hepatocyte growth factor receptor (P08581 whole entry, the tested form may be a part): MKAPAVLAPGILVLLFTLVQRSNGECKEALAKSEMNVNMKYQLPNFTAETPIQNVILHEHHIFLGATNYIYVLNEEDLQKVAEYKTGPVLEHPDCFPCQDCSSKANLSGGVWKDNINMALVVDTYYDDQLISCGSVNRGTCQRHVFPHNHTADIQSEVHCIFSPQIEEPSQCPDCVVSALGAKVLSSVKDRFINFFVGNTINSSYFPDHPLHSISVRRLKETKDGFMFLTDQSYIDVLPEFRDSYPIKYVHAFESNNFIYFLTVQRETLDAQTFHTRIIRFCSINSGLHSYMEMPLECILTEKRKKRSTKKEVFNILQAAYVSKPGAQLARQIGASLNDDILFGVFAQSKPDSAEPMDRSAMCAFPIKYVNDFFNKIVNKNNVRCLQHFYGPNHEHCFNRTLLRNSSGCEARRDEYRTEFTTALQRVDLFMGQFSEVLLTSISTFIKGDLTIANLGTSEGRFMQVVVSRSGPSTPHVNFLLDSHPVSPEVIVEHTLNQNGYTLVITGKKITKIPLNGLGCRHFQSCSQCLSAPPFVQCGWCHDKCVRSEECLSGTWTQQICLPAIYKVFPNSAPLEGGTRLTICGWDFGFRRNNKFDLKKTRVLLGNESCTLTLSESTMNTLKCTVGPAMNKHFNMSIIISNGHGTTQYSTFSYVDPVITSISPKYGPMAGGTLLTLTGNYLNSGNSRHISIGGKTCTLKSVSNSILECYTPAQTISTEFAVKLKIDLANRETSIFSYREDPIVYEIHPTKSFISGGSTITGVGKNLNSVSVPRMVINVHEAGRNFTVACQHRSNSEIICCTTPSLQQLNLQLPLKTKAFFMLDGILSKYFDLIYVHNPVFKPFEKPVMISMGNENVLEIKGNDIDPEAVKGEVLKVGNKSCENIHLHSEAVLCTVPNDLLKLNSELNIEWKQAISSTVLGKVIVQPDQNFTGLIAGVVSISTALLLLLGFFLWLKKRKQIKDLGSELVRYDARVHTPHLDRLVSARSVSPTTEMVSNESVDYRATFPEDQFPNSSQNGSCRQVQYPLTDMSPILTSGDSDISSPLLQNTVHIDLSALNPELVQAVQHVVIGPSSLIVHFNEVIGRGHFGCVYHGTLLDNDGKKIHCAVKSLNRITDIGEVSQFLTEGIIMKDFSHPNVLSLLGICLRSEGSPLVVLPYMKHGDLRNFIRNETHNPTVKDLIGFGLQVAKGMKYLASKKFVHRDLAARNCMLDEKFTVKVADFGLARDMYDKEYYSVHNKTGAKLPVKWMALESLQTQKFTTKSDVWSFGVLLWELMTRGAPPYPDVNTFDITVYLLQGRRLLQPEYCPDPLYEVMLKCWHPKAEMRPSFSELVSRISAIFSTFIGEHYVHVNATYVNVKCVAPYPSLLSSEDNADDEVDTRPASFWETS
Summary of the method: (§1)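 Radiometric assay on recombinant kinase: ³³P incorporation into the kinase substrate was measured and activity was expressed relative to a DMSO control.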

[3] = target: T2, Tyrosine-protein kinase Mer (Homo sapiens, UniProt Q12866); assay: Inhibition of wild-type human partial length MER (R557 to L884 residues) expressed in bacterial expression system using poly [Glu, Try] 4:1 as substrate in presence of [gamma-33P]ATP
T2 sequence (Q12866 whole entry): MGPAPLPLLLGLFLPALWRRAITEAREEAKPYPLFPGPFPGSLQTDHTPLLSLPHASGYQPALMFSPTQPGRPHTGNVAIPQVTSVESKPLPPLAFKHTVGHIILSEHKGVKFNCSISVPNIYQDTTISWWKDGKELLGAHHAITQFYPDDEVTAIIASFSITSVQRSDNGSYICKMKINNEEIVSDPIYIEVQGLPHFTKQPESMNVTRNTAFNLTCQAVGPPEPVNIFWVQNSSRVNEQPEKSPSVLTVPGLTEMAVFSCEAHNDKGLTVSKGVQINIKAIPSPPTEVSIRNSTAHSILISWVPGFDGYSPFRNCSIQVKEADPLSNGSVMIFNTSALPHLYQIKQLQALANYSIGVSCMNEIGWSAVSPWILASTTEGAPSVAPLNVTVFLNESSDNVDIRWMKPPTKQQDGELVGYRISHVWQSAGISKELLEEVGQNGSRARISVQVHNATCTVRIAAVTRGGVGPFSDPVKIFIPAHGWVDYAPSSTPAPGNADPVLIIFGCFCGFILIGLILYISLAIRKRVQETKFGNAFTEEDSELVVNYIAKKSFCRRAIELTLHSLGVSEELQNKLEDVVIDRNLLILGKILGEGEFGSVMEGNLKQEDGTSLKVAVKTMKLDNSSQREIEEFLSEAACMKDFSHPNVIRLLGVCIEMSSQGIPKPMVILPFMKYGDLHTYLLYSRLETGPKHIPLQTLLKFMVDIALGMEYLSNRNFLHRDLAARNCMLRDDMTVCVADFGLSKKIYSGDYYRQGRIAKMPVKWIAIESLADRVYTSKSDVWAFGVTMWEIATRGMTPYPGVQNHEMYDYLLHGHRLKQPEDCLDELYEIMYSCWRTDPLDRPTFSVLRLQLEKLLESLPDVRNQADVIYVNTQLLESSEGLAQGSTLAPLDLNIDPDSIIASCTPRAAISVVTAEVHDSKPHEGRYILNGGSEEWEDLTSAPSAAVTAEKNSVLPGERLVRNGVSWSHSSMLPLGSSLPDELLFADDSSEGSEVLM

[4] = target: Vascular endothelial growth factor receptor 2 (Homo sapiens, UniProt P35968); assay: Inhibition of wild-type human partial length VEGFR2 (R787 to P1253 residues) expressed in mammalian expression system using poly [Glu, Try] 4:1 as substrate in presence of [gamma-33P]ATP
Chain of Vascular endothelial growth factor receptor 2 (P35968 whole entry, the tested form may be a part): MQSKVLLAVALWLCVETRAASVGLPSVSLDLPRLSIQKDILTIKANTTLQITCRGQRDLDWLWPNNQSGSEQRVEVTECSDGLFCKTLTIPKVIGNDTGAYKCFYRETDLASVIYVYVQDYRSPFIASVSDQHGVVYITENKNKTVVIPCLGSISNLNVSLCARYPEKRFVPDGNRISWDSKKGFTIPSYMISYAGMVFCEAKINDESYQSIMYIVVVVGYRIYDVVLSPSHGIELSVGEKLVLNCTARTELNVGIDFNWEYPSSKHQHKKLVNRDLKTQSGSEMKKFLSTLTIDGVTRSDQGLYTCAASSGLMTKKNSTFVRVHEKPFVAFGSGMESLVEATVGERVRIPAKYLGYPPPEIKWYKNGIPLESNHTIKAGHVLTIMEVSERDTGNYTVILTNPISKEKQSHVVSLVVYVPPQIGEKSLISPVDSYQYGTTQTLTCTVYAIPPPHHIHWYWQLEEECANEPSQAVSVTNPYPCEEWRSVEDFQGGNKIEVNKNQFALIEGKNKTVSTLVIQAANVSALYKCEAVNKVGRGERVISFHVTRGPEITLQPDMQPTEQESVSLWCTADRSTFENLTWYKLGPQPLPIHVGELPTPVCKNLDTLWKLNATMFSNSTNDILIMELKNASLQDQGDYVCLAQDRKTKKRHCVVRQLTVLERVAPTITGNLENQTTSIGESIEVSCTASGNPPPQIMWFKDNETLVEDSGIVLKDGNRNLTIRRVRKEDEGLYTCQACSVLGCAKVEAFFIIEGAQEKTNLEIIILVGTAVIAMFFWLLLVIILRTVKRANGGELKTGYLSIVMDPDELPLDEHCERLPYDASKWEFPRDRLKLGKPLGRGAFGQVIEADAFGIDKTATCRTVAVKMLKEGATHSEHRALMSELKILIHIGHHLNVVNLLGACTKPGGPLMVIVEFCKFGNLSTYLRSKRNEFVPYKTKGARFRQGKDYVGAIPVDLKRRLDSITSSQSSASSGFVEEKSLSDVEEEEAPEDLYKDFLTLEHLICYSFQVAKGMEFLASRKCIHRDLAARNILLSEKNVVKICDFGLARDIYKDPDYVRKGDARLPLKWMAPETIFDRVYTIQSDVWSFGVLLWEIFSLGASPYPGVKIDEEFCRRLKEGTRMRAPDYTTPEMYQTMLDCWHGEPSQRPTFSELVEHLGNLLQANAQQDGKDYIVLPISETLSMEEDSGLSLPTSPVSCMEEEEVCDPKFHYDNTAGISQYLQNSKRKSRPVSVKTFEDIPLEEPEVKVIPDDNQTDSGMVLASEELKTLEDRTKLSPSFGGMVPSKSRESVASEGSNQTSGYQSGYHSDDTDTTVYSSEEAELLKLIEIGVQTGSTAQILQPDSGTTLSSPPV

[5] = target: Epithelial discoidin domain-containing receptor 1 (Homo sapiens, UniProt Q08345); assay: Inhibition of wild-type human partial length DDR1 (R565 to V876 residues) expressed in bacterial expression system using poly [Glu, Try] 4:1 as substrate in presence of [gamma-33P]ATP; summary of the method: as §1
[6] = target: Platelet-derived growth factor receptor alpha (Homo sapiens, UniProt P16234); assay: Inhibition of wild-type human partial length PDGFRA (V575 to D1002 residues) expressed in mammalian expression system using poly [Glu, Try] 4:1 as substrate in presence of [gamma-33P]ATP; summary of the method: as §1
Chain of Platelet-derived growth factor receptor alpha (P16234 whole entry, the tested form may be a part): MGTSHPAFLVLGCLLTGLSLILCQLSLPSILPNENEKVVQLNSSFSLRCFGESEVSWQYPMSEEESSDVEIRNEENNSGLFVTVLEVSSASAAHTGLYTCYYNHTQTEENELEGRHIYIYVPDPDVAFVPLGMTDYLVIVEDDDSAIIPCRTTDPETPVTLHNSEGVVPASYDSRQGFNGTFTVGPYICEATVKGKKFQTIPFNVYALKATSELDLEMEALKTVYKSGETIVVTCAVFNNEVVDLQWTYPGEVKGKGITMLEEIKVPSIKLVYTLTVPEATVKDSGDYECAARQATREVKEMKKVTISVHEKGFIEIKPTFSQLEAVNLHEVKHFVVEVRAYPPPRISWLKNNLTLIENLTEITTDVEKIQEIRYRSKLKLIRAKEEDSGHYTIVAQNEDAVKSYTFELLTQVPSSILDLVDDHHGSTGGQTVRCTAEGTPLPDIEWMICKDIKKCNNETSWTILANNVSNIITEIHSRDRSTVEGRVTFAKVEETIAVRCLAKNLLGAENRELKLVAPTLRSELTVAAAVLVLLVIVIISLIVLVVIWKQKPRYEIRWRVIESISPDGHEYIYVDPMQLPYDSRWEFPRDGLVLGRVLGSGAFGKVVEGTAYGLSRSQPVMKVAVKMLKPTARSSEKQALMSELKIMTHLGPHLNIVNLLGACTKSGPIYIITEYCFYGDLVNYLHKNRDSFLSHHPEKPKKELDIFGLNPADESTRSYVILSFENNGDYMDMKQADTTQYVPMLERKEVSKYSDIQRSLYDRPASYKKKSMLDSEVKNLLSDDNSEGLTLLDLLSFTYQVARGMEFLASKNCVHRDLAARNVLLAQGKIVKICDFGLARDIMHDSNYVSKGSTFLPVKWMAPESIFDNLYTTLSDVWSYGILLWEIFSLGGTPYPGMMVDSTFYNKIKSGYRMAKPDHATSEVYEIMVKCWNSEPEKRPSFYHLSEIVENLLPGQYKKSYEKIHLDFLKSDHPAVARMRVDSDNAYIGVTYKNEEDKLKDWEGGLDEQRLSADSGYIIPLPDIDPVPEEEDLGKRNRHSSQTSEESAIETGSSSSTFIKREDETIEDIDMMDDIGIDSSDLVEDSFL

[7] = target: Proto-oncogene tyrosine-protein kinase Src (Homo sapiens, UniProt P12931); assay: Inhibition of wild-type human partial length SRC (L240 to L536 residues) expressed in bacterial expression system using poly [Glu, Try] 4:1 as substrate in presence of [gamma-33P]ATP
Chain of Proto-oncogene tyrosine-protein kinase Src (P12931 2-536 limits assumed): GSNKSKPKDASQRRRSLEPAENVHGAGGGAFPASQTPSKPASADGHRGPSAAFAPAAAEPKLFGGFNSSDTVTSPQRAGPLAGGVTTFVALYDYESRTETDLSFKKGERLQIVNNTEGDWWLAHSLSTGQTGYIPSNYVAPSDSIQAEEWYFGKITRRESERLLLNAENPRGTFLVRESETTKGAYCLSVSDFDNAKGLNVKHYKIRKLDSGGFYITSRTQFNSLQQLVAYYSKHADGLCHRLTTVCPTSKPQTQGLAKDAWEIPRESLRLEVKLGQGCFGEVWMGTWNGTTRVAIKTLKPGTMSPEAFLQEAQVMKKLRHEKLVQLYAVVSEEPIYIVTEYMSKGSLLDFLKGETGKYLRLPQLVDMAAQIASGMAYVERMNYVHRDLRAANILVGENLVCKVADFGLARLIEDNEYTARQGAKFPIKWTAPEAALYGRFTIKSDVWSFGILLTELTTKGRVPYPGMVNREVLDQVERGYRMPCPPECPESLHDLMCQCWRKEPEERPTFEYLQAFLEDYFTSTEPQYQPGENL

MOLM-13 = assay: Antiproliferative activity against human MOLM13 cells after 5 days by PrestoBlue assay; type: functional, cell-based
[8] = target: Receptor-type tyrosine-protein kinase FLT3 (Homo sapiens, UniProt P36888, ITD); assay: Inhibition of human partial length FLT3 ITD mutant expressed in bacterial expression system using poly [Glu, Try] 4:1 as substrate in presence of [gamma-33P]ATP
Summary of the method: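 Recombinant kinase assays were run radiometrically by an outside contract service. Activity was read as 33P incorporation into each kinase's substrate and expressed relative to a DMSO control.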

Mus musculus = species on record: Mus musculus; assay: (§2) Antiproliferative activity against mouse AXL-positive Breast cancer cells after 5 days by PrestoBlue assay; type: functional
Summary of the method: (§3)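 Cell proliferation: AXL+ cells were exposed to 8-point half-log dilutions (0.03–100 μM). Viability was read with PrestoBlue reagent on day 5.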

[9] = as §2; type: functional; settings: 120 h; summary of the method: as §3

SMILES | IC50 [1] [µM] | IC50 [2] [µM] | IC50 [3] [µM] | IC50 [4] [µM] | IC50 [5] [µM] | IC50 [6] [µM] | IC50 [7] [µM] | Activity (MOLM-13) | IC50 [8] [µM] | Activity (Mus musculus) | EC50 [9] [µM]
CNc1ncc2c(-c3ccc(N4CCN(C)CC4)nc3)nn(CC3CCCC3)c2n1 | 0.07 | 3.5 | 0.48 | 0.4 | 0.1 | 0.99 | 0.8 | Active | 0.03 |  | 
CNc1ncc2c(-c3ccc(N4CCNCC4)cc3)nn(Cc3cn(Cc4ccccc4)nn3)c2n1 | > 10 | > 10 | > 10 | > 10 |  |  | > 10 |  |  | inactive | 
CNc1ncc2c(-c3ccc(N4CCN(C(=O)C(C)(C)C)CC4)nc3)nn(CC3CCCC3)c2n1 | 7.2 | > 10 | > 10 | > 10 |  |  | > 10 |  |  |  | 
CNc1ncc2c(-c3ccc(N4CCNCC4)nc3)nn(CC3OCCO3)c2n1 | 0.53 | > 10 | 6.2 | 4.5 |  |  | 0.89 |  |  |  | ≤ 10
CCN1CCN(c2ccc(-c3nn(Cc4cn(Cc5ccccc5)nn4)c4nc(NC)ncc34)cn2)CC1 | > 10 | 6.3 | > 10 | 7.7 |  |  | > 10 |  |  | inactive | 
CNc1ncc2c(-c3ccc(N4CCN(C(=O)C(C)(C)C)CC4)nc3)nn(Cc3cn(Cc4ccccc4)nn3)c2n1 | 0.76 | > 10 | 5.4 | > 10 |  |  | > 10 |  |  | inactive | 
CNc1ncc2c(-c3ccc(N4CCN(C)CC4)nc3)nn(Cc3cn(Cc4ccccc4)nn3)c2n1 | 0.38 | > 10 | 2 | 7.6 |  |  | 8.3 |  |  | inactive | 
Nc1nc(Nc2ccc3c(c2)CC[C@@H](N2CCCC2)CC3)nn1-c1cc2c(nn1)-c1ccccc1CCC2 [BEMCENTINIB] |  | 3.4 |  |  | 0.02 | 0.02 |  | Active | 0.006 |  | 
CNc1ncc2c(-c3ccc(N4CCNCC4)nc3)nn(CC3CCCC3)c2n1 | 0.12 | 2.1 | 0.64 | 0.69 |  |  | 1.1 |  |  |  | 0.83
CCN1CCN(c2ccc(-c3nn(CC4CCCC4)c4nc(NC)ncc34)cn2)CC1 | 0.26 | > 10 | 2.5 | 1.9 |  |  | 3.6 |  |  |  | 
CNc1ncc2c(-c3ccc(N4CCNCC4)nc3)nn(Cc3cn(-c4ccsc4C(=O)OC)nn3)c2n1 | 0.78 | > 10 | 8.9 | > 10 |  |  | > 10 |  |  | Active | 
CNc1ncc2c(-c3ccc(OC)cc3)nn(CC3OCCO3)c2n1 | 1.3 | > 10 | 8.7 | 7.5 |  |  | 7.2 |  |  |  | ≤ 10
